From publication PMC3065194 (Biochemical and biophysical research communications, 2010)
pIC50: −log10 of the molar value.

Key:
integrin CD11b/CD18 = integrin CD11b/CD18 (Mus musculus, UniProt P05555+P11835); assay: Neutrophil adhesion assay; type: cell-based; details: WT B6 mouse neutrophils, Figure 3B
Procedure, shortened: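 Peritoneal neutrophils were isolated from thioglycollate-stimulated 8–10-week-old WT B6 mice and suspended in TBS with 0.5% gelatin in ligand-coated wells. Cells were incubated 10 min at 37°C with 5 μM test compound plus agonist, either Mn²⁺ (0.1 mM) or PMA (15 nM). Plates were inverted 30 min at room temperature to remove non-adherent cells. Adherent cells were counted by imaging microscopy, in triplicate wells.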

integrin CD11a/CD18 = details: related integrin CD11a/CD18; cited from earlier work

integrin CD11b/CD18, sequence (P05555 17-1153): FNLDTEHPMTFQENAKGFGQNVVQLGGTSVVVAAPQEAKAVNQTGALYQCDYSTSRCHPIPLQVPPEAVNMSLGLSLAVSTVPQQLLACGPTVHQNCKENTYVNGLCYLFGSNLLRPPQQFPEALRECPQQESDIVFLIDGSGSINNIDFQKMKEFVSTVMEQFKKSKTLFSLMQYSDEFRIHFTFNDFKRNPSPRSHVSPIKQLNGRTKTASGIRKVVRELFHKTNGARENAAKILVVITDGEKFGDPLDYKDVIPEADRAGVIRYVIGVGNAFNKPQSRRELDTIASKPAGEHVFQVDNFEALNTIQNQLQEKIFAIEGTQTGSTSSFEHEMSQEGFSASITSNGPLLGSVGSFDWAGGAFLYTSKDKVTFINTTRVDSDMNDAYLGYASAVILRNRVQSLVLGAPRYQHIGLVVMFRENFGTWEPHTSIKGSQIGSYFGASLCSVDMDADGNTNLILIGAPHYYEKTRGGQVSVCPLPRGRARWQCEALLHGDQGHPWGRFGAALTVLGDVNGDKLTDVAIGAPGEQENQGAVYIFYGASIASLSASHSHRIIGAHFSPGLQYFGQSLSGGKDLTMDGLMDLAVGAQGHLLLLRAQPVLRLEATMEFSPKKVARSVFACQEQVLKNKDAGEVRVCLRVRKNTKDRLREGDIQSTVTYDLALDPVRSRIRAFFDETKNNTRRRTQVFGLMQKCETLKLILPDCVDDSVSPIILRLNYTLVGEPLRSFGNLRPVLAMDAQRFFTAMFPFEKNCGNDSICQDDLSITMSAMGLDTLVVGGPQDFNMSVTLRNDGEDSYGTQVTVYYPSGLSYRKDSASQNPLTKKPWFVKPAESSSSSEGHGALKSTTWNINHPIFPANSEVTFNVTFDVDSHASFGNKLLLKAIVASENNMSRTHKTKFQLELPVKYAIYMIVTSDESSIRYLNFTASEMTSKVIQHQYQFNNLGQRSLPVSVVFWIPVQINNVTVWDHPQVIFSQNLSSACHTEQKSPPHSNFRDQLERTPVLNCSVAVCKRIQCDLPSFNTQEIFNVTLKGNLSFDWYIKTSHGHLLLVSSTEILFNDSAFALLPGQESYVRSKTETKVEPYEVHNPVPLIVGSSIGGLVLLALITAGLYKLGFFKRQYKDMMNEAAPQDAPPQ
integrin CD11b/CD18, sequence (P11835 24-771): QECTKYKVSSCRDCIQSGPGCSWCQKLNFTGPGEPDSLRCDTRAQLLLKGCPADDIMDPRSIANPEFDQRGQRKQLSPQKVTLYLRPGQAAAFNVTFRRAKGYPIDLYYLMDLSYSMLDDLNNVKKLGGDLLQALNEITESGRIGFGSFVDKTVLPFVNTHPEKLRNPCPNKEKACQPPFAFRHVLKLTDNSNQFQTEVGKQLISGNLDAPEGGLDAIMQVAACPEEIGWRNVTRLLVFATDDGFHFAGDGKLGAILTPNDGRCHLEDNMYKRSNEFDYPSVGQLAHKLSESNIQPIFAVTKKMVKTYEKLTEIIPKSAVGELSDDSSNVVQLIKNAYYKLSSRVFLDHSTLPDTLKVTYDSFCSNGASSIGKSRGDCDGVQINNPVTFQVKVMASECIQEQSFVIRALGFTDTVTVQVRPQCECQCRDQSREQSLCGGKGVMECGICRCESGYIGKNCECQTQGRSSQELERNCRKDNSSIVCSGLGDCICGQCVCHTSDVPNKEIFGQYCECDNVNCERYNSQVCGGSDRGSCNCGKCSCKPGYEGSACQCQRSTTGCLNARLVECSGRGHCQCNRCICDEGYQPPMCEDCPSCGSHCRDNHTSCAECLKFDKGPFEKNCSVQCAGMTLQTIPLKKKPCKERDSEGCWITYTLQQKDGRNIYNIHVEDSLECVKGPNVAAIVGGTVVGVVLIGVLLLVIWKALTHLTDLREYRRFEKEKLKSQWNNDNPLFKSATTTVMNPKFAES

CCCCCCCCCCCCCC(=O)O[C@@H]1[C@@H](C)[C@@]2(O)[C@@H](C=C(CO)C[C@]3(O)C(=O)C(C)=C[C@@H]23)[C@@H]2C(C)(C)[C@]12OC(C)=O [PMA, phorbol 12-myristate 13-acetate]
neutrophil adhesion to Fg on integrin activation by agonist (integrin CD11b/CD18): dramatic increase

CC[C@H](C)C(=O)O[C@H]1C[C@@H](C)C=C2C=C[C@H](C)[C@H](CC[C@@H]3C[C@@H](O)CC(=O)O3)[C@H]21 [lovastatin]
pIC50 (integrin CD11a/CD18): 4.60
